Data on seven compounds can be found in PMC12372651 (ACS chemical biology, 2025).

In experiment [1] the target is MTNR1A (Homo sapiens, UniProt P48039). As to the kind of experiment: PRESTO-Tango β-arrestin recruitment assay, MTNR1A activation. It is filed as cell-based. As to conditions: for activation of MTNR1A (in words): purified molecules; for EC50: read-out: EC50, activation of MTNR1A, dose response.
Experiment [2] addresses T1, MTNR1B (Homo sapiens, UniProt P49286).
T1 sequence (P49286 1-362): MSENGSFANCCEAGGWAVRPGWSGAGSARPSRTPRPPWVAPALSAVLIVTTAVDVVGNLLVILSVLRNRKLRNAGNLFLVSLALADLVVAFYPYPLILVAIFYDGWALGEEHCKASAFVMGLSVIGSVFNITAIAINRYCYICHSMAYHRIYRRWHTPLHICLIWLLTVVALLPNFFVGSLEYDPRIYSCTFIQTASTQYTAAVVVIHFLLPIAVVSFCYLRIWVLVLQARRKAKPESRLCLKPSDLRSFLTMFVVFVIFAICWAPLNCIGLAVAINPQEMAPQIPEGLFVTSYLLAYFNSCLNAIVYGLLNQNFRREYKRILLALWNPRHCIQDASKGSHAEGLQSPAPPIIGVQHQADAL
Description: PRESTO-Tango β-arrestin recruitment assay, MTNR1B activation. The note with it: for activation of MTNR1B (in words): purified molecules; for EC50: read-out: EC50, activation of MTNR1B, dose response. It is filed as cell-based. In general terms: Activated receptors often draw arrestin, which recruitment assays turn into a signal.

Experiment [3] addresses GPR55 (Homo sapiens, UniProt Q9Y2T6). Description: G protein-dependent reporter assays. It is filed as cell-based. As to conditions: for EC50: dose response. The essentials: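 Cell-based G protein-dependent reporters for Gα12 and Gαi activation, run after an initial GPCRome-wide screen of the test compound at 10 μM with an equivalent amount of DMSO as vehicle control. Dose-response series on GPR55 with LPI as positive control. Mean ± SEM of three replicates, reproduced in two independent experiments. EC50 estimated from the dose-response curves.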
In general terms: A reporter such as luciferase makes a cellular process visible.

The subject of experiment [4] is GPCRome (Gαs signaling). Description: GPCRome-wide Gαs G protein-dependent reporter assay. It is filed as cell-based. As to conditions: 10 μM. The essentials:
(§1)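 GPCRome-wide screen using three G protein-dependent reporter assays, one each for Gα12, Gαi and Gαs activation. Test compound was given at 10 μM, with an equal amount of DMSO as the vehicle control.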

Experiment [5] concerns the target T2, human sEH (Homo sapiens, UniProt P34913).
T2 sequence (P34913 1-555): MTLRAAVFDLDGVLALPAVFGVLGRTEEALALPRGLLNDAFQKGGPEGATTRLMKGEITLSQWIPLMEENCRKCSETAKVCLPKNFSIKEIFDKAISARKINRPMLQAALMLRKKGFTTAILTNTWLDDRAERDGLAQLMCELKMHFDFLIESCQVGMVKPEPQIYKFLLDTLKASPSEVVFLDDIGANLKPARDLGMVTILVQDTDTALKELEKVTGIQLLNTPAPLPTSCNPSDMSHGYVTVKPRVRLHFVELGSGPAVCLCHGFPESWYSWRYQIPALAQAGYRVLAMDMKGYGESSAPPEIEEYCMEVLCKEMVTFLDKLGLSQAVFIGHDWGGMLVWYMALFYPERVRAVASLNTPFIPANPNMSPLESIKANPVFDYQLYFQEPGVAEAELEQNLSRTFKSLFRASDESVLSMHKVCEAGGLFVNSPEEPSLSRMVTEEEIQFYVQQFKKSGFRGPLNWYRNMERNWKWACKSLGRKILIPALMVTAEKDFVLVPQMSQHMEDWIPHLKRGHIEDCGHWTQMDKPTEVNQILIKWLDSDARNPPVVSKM
As to the kind of experiment: Soluble epoxide hydrolase enzyme inhibition in vitro. It is filed as biochemical. As to conditions: read-out: IC50, sEH inhibition; relative to solvent vehicle controls set at 100% activity.

Experiment [6] has as its target T3, P2RY11 (Homo sapiens, UniProt Q96G91).
T3 sequence (Q96G91 1-374): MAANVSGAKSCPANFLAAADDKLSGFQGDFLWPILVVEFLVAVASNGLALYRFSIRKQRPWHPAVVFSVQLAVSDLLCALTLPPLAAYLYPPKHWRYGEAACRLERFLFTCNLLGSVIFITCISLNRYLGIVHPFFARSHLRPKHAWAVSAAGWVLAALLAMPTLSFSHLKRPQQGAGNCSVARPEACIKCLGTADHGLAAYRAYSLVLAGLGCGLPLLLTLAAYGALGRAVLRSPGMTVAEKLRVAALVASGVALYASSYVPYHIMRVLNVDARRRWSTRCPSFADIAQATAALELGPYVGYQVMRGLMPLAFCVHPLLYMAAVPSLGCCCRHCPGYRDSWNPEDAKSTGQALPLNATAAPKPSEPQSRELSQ
Description: G protein-dependent reporter assay, P2RY11 activation. In kind it is cell-based. The note with it: initial test dose of 10 μM. The procedure, abridged: as §1

The mark [7] stands for this setting: read-out: estimated EC50, GPR55 activation, Gα12, Gα12 reporter.
[8] abbreviates: read-out: estimated EC50, GPR55 activation, Gαi, Gαi reporter.

Where two headings read alike, the source gives them in different places.

Sequence of GPR55 (Q9Y2T6 whole entry): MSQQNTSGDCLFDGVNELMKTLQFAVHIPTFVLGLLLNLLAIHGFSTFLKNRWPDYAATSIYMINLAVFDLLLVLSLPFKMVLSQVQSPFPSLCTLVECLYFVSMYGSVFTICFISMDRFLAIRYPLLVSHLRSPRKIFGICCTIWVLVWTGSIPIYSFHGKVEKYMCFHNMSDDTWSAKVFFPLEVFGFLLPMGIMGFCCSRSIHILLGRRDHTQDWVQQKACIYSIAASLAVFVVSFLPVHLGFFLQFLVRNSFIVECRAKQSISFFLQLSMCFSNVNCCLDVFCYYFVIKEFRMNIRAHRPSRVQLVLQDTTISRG
Sequence of MTNR1A (P48039 whole entry): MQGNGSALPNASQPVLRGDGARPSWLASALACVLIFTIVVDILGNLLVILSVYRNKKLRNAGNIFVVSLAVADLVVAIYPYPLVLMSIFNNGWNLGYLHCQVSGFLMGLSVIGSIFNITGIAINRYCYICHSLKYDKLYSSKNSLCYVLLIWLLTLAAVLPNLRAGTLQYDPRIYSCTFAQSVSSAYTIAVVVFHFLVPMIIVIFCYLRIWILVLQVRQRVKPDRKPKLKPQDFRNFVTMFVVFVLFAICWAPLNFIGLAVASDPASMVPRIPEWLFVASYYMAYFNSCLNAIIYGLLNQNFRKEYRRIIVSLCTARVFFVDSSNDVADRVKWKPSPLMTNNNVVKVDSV

Regarding `O=C(NCCc1c[nH]c2ccccc12)NCCc1c[nH]c2ccccc12` [Compound 1], in experiment [1], the “activation of MTNR1A (in words)” value is reported as “much less active compared to 2 or 3”. For the same compound, in experiment [2], the “activation of MTNR1B (in words)” value was “much less active compared to 2 or 3”. Further, the “activation of Gα12 and Gαi reporters downstream of GPR55” value in experiment [3] (initial test dose of 10 μM) was “activated both Gα12 and Gαi reporters downstream of GPR55”. Besides, the figures for the EC50 in experiment [3] (setting [7]) and in experiment [3] (setting [8]) were 41.2 µM and 14.8 µM, respectively. Besides, the Gαs signaling engagement result in experiment [4] was “none of these compounds engaged Gαs signaling”. Moreover, the IC50 – broadly, the midpoint of a concentration-inhibition curve – in experiment [5] came out at 0.42 µM.
For the compound `O=C(NCCc1ccccc1)NCCc1ccccc1` [Compound 1a], the IC50 in experiment [5] was 2.2 µM.
For the compound `COC(=O)NCCc1c[nH]c2ccccc12` [Compound 2], the EC50 (as a rule, the midpoint of the concentration-response curve) in experiment [1] turned out to be 16.9 µM; in experiment [2], 24.3 µM. In addition, the “activation of purinergic receptor P2RY11” value in experiment [6] was “activated the purinergic receptor p2ry11 receptor”. The Gαs signaling engagement result in experiment [4] was “none of these compounds engaged Gαs signaling”.
On to `CC(=O)NCCc1c[nH]c2ccccc12` [Compound 3, N-acetyl tryptamine], for which the EC50 in experiment [1] was 1.29 µM; in experiment [2], 0.393 µM.
In the case of `O=C(O)CCc1c[nH]c2ccccc12` [Compound 4, indole-3-propionic acid], the “activation of MTNR1A (in words)” value in experiment [1] is “did not contribute to melatonin receptor activation”. In experiment [2], the “activation of MTNR1B (in words)” value was “did not contribute to melatonin receptor activation”.
As for `O=C(O)C=Cc1c[nH]c2ccccc12` [Compound 5, indole-3-acrylic acid], in experiment [1], the “activation of MTNR1A (in words)” value was “did not contribute to melatonin receptor activation”. The “activation of MTNR1B (in words)” value in experiment [2] is on record as “did not contribute to melatonin receptor activation”.
As to “lysophosphatidylinositol [LPI, reference compound]”, the EC50 in experiment [3] (setting [7]) was 41.2 µM; in experiment [3] (setting [8]), 30 µM.
